We go through 22 molecules from ChEMBL document CHEMBL2040844, “Anthranilic acid-based diamides derivatives incorporating aryl-isoxazoline pharmacophore as potential anticancer agents: design, synthesis and biological evaluation” (Eur J Med Chem, 2012).

By IC50 is commonly meant the midpoint of a concentration-inhibition curve.

Test [1] relates to MCF7. Kind of test: Growth inhibition of human MCF7 cells at 40 ug/ml after 72 hrs by MTT assay. Format: functional. Particulars: MCF7, 72 h, read-out: GI. In short, it runs like this:
(§1)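 Single-concentration screen at 40 µg/mL, reported as % cell growth inhibition. Cells were seeded at 2 × 10⁴ per well, grown to subconfluence, then treated for 72 h at 37 °C in humidified 5% CO₂. MTT was added for 4 h, formazan was dissolved in DMSO, and absorbance was read at 570 nm. Triplicate wells, three independent experiments; 5-FU served as positive control.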
(In general: Tetrazolium dyes change colour on reduction, which living cells bring about.)

The test system of test [2] is NCI-H460. Kind of test: Growth inhibition of human NCI-H460 cells at 40 ug/ml after 72 hrs by MTT assay. The class given is functional. Conditions: NCI-H460, 72 h, read-out: GI. In short, it runs like this:
as §1

Test [3] concerns SGC-7901. Kind of test: Growth inhibition of human SGC7901 cells at 40 ug/ml after 72 hrs by MTT assay. Format: functional. Conditions: SGC-7901, 72 h, read-out: GI. The method in brief:
as §1

Test [4] deals with BGC-823. Kind of test: Cytotoxicity against human BGC823 cells after 72 hrs by MTT assay. Particulars: BGC-823, 72 h. Format: functional, cell-based. The method in brief:
(§2)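 MTT assay. Cells were seeded at 2 × 10⁴ per well, grown to subconfluence, then exposed to serial dilutions of compound in test medium for 72 h at 37 °C in humidified 5% CO₂. MTT was added for 4 h, formazan was dissolved in DMSO, and absorbance was read at 570 nm. IC50 values were derived from dose-response. Triplicate wells, three independent experiments; 5-FU served as positive control.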

Test [5] deals with NCI-H460. Kind of test: Cytotoxicity against human NCI-H460 cells after 72 hrs by MTT assay. Format: functional, cell-based. Particulars: NCI-H460, 72 h. In short, it runs like this:
as §2

In test [6] the test system is BGC-823. Kind of test: Growth inhibition of human BGC823 cells at 40 ug/ml after 72 hrs by MTT assay. Format: functional. Conditions: BGC-823, 72 h, read-out: GI. The method in brief:
as §1

The test system of test [7] is MCF7. Kind of test: Cytotoxicity against human MCF7 cells after 72 hrs by MTT assay. The class given is functional, cell-based. Conditions: MCF7, 72 h. The method in brief: as §2
The test system of test [8] is SGC-7901. Kind of test: Cytotoxicity against human SGC7901 cells after 72 hrs by MTT assay. Format: functional, cell-based. Particulars: SGC-7901, 72 h. The method in brief:
as §2

Test [9] relates to HepG2. Kind of test: Cytotoxicity against human HepG2 cells after 72 hrs by MTT assay. The class given is functional, cell-based. Conditions: HepG2, 72 h. The method in brief:
as §2

Test [10] concerns HepG2. Kind of test: Growth inhibition of human HepG2 cells at 40 ug/ml after 72 hrs by MTT assay. Conditions: HepG2, 72 h, read-out: GI. Format: functional. The method in brief: as §1

Regarding `CCN(CC)C(=O)c1cc(Cl)cc(C)c1NC(=O)C1CC(c2ccc(F)cc2)=NO1` (stereo not given), the inhibition of growth at 40 µg/mL in test [1] is 14.4%; in test [2], 10%; in [3] it was 15.8%; in test [6], 36.4%; in [10], 18.2%. In addition, the IC50 in test [4], in [5], in test [7], in [8] and in [9] was over 100 µM throughout.

As for `CNC(=O)c1ccccc1NC(=O)C1CC(c2ccc(F)cc2)=NO1` (stereo not given), the inhibition of growth at 40 µg/mL in [1] came to 0%; in test [2], 0%; in test [3] it was 0%; in test [6], 21.4%; in [10], 9.1%.

Take `CC(C)NC(=O)c1ccccc1NC(=O)C1CC(c2ccc(F)cc2)=NO1` (stereo not given): the inhibition of growth at 40 µg/mL was 0% in test [1]; 0% in [2]; 10.3% in [3]; 21.5% in test [6]; 0% in [10].

Turning to `CCCNC(=O)c1cc(Cl)cc(C)c1NC(=O)C1CC(c2ccc(Cl)cc2)=NO1` (stereo not given), the inhibition of growth at 40 µg/mL in [1] worked out at 22.2%; in test [2], 13.6%; in test [3], 14.7%; in test [6] it was 24.5%; in [10], 16.7%.

Take `CCCNC(=O)c1cc(Cl)cc(C)c1NC(=O)C1CC(c2ccc(F)cc2)=NO1` (stereo not given): the inhibition of growth at 40 µg/mL in test [1] is 33%; in test [2] it was 20%; in [3] it was 30.5%; in [6], 23.5%; in test [10], 29.1%. The IC50 in test [4], in [5], in test [7], in [8] and in test [9] was over 100 µM in each case.

For `O=c1[nH]cc(F)c(=O)[nH]1` [FLUOROURACIL], the inhibition of growth at 40 µg/mL came to 80.4% in [1]; 89.7% in test [2]; 80.8% in test [3]; 85.7% in test [6]; 81.3% in test [10]. The IC50 amounted to 4.5 µM in test [4]; 2.4 µM in test [5]; 12.5 µM in [7]; 6.3 µM in test [8]; 4.8 µM in test [9].

`CNC(=O)c1cc(Cl)cc(C)c1NC(=O)C1CC(c2cc(OC)c(OC)c(OC)c2)=NO1` (stereo not given): the inhibition of growth at 40 µg/mL in test [1] came out at 26.1%; in test [2], 5.5%; in test [3], 27.3%; in test [6] it was 34.1%; in [10], 30.6%. Moreover, the 50% inhibitory concentration (IC50) in [4] is 54.1 µM; in test [5], over 100 µM; in [7], over 100 µM; in test [8], 65.5 µM; in [9], 67.6 µM.

As for `Cc1cc(Cl)cc(C(=O)NC2CCCCC2)c1NC(=O)C1CC(c2ccc(Cl)cc2)=NO1` (stereo not given), the inhibition of growth at 40 µg/mL in [1] was found to be 9.6%; in [2], 15.1%; in [3], 3.1%; in test [6], 18.3%; in test [10], 15.6%.

On to `Cc1cc(Cl)cc(C(=O)NC2CCCCC2)c1NC(=O)C1CC(c2ccc(F)cc2)=NO1` (stereo not given), for which the inhibition of growth at 40 µg/mL stood at 24.8% in [1]; 33.3% in [2]; 15.6% in test [3]; 34.3% in test [6]; 10% in test [10].

For the molecule `CC(C)NC(=O)c1ccccc1NC(=O)C1CC(c2ccc(Cl)cc2)=NO1` (stereo not given), the inhibition of growth at 40 µg/mL in test [1] amounted to 0%; in test [2] it was 0%; in test [3] it was 13.6%; in test [6], 14.6%; in test [10] it was 5.5%.

Turning to `COc1cc(C2=NOC(c3nc4c(C)cc(Cl)cc4c(=O)o3)C2)cc(OC)c1OC` (stereo not given), the inhibition of growth at 40 µg/mL in test [1] amounted to 12.4%; in [2], 0%; in test [3], 0%; in test [6], 0%; in test [10], 16.5%. The IC50 in test [4], in test [5], in [7], in test [8] and in test [9] was over 100 µM in each case.

Regarding `Cc1cc(Cl)cc2c(=O)oc(C3CC(c4ccc(F)cc4)=NO3)nc12` (stereo not given), the inhibition of growth at 40 µg/mL was 54.7% in test [1]; 64.6% in [2]; 42.7% in test [3]; 72.1% in test [6]; 38.9% in [10]. Moreover, the IC50 in test [4] was determined as 34.9 µM; in test [5], 35.8 µM; in test [7], 51.9 µM; in test [8] it was 53.4 µM; in [9] it was 53.4 µM.

In the case of `Cc1cc(Cl)cc(C(=O)Nc2ccccc2)c1NC(=O)C1CC(c2ccc(F)cc2)=NO1` (stereo not given), the inhibition of growth at 40 µg/mL turned out to be 17% in test [1]; 0% in test [2]; 11.6% in [3]; 26.4% in test [6]; 5.1% in test [10].

Regarding `COc1cc(C2=NOC(C(=O)Nc3ccccc3C(=O)NC(C)C)C2)cc(OC)c1OC` (stereo not given), the inhibition of growth at 40 µg/mL in test [1] came out at 0%; in [2] it was 0%; in test [3] it was 0%; in [6], 0%; in test [10], 11.7%.

With `Cc1cc(Cl)cc(C(=O)NC(C)C)c1NC(=O)C1CC(c2ccc(F)cc2)=NO1` (stereo not given), the inhibition of growth at 40 µg/mL worked out at 4.8% in [1]; 0% in test [2]; 17.2% in test [3]; 0% in test [6]; 13.6% in [10].

With `Cc1cc(Cl)cc(C(=O)NC(C)C)c1NC(=O)C1CC(c2ccc(Cl)cc2)=NO1` (stereo not given), the inhibition of growth at 40 µg/mL was found to be 3.9% in test [1]; 10.3% in [2]; 24.2% in test [3]; 38.7% in test [6]; 12.3% in [10].

Regarding `CNC(=O)c1cc(Cl)cc(C)c1NC(=O)C1CC(c2ccc(Cl)cc2)=NO1` (stereo not given), the inhibition of growth at 40 µg/mL in test [1] came out at 22.6%; in test [2] it was 0%; in test [3], 24.6%; in test [6], 13.2%; in [10], 18.7%. Besides, the 50% inhibitory concentration (IC50) in test [4], in [5], in test [7], in test [8] and in [9] was over 100 µM in each case.

With `CNC(=O)c1ccccc1NC(=O)C1CC(c2cc(OC)c(OC)c(OC)c2)=NO1` (stereo not given), the inhibition of growth at 40 µg/mL in test [1] was 9.1%; in test [2], 0%; in test [3], 12%; in test [6], 20.8%; in [10], 31.4%.

As for `CCCNC(=O)c1cc(Cl)cc(C)c1NC(=O)C1CC(c2cc(OC)c(OC)c(OC)c2)=NO1` (stereo not given), the inhibition of growth at 40 µg/mL came out at 29.1% in [1]; 9.5% in test [2]; 15.4% in test [3]; 28% in test [6]; 21.1% in test [10]. The IC50 in [4], in test [5], in [7], in [8] and in [9] was over 100 µM each time.

Consider `COc1cc(C2=NOC(C(=O)Nc3c(C)cc(Cl)cc3C(=O)NC(C)C)C2)cc(OC)c1OC` (stereo not given), for which the inhibition of growth at 40 µg/mL in [1] turned out to be 9.1%; in [2], 0.5%; in [3], 0%; in [6], 11.7%; in test [10], 12.9%.

For `CNC(=O)c1ccccc1NC(=O)C1CC(c2ccc(Cl)cc2)=NO1` (stereo not given), the inhibition of growth at 40 µg/mL in test [1] came out at 16.5%; in test [2] it was 5.7%; in test [3], 7.8%; in [6], 13.3%; in [10], 50.6%.

Turning to `CCN(CC)C(=O)c1cc(Cl)cc(C)c1NC(=O)C1CC(c2cc(OC)c(OC)c(OC)c2)=NO1` (stereo not given), the inhibition of growth at 40 µg/mL was 23.5% in test [1]; 0% in test [2]; 28.3% in test [3]; 27.8% in test [6]; 28.6% in [10].
